# Active and inactive are the calls of the source. The rule behind the calls is not given here.
# Experiments:
# [1] = Inhibition of Staphylococcus aureus PlsY expressed in Escherichia coli FB23281 using [U-14C]glycerol-PO4 as substrate after 20 mins by scintillation counting
# In short: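 Membranes from E. coli FB23281 (ΔplsY) expressing S. aureus PlsY (SA1187), 4 µg per reaction. pH 7.4 buffer of 100 mM Tris–HCl, 150 mM NaCl, 1 mg/mL BSA and 5 mM Na3VO4, with 100 µM [U-14C]glycerol-PO4. Started with 16:0-PO4 (final 100 µM), 20 min at 37°C. Spotted on filter discs, washed in graded ice-cold TCA, scintillation counted.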
# Staphylococcus aureus [2] = assay: Antibacterial activity against Staphylococcus aureus ATCC 29213 after overnight incubation by microbroth dilution assay; assay type: functional
# In short: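 CLSI M7A7 microbroth dilution in Mueller-Hinton broth; S. pneumoniae broth given 5% lysed horse blood. DMSO stocks of 10 mg/mL; twofold dilutions to final 200–0.0125 µg/mL. Mid-log inoculum (OD600 0.5) diluted to final OD600 0.0005 (~10^5 CFU/mL). Overnight at 37°C; MIC is the lowest concentration inhibiting 90% of visible growth.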
# Enterococcus faecalis = assay: Antibacterial activity against Enterococcus faecalis ATCC 33186 after overnight incubation by microbroth dilution assay; assay type: functional
# In short: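 CLSI microbroth dilution in Mueller-Hinton broth; compounds dissolved in DMSO, twofold serial dilutions giving final 200–0.0125 µg/mL. Inoculum from single colony grown at 37°C to mid-log (OD600 0.5), diluted to final OD600 0.0005 (~10^5 CFU/mL). Incubated overnight at 37°C; MIC = lowest concentration inhibiting 90% of visible growth.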
# Bacillus anthracis [3] = assay: Antibacterial activity against Bacillus anthracis after overnight incubation by microbroth dilution assay; assay type: functional
# Staphylococcus aureus [4] = assay: Growth inhibition of Staphylococcus aureus RN4220 harboring gpsA mutant at >= 25 uM measured over 2 hrs by spectrophotometry; assay type: functional, organism-based
# [5] = test system: Staphylococcus aureus subsp. aureus RN4220; assay: Inhibition of PlsY-mediated lipid synthesis in Staphylococcus aureus RN4220 harboring gpsA mutant assessed as inhibition of [14C]acetate incorporation into fatty acid at 50 uM incubated for 15 mins prior to [14C]acetate addition measured after 30 mins by scintillation counting
# In short: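 Mid-log S. aureus RN4220 (OD600 0.5) split into 10 mL aliquots. Compound or DMSO added for 15 min, then 10 µCi [14C]acetate for 30 min. Cells PBS-washed, lipids extracted by Bligh–Dyer, scintillation counted and normalized to OD600. Duplicates, mean with standard error.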
# Staphylococcus aureus [6] = assay: Inhibition of protein synthesis in Staphylococcus aureus RN4220 harboring gpsA mutant assessed as inhibition of [3H]amino acid incorporation into protein at 50 uM incubated for 15 mins before [3H]amino acid addition measured after 30 mins by scintillation counting; assay type: functional, organism-based
# In short: (§1)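 RN4220 at OD600 0.5 in 10 mL aliquots, 15 min with compound. Then 30 min with 10 µCi label: 3H amino acid mix (protein), [3H]thymidine (DNA) or [3H]uracil (stable RNA). Cells collected on 0.45 µm filters, counted, OD600-normalized and expressed relative to untreated cells. Duplicates, mean with standard error.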
# Staphylococcus aureus [7] = assay: Inhibition of DNA synthesis in Staphylococcus aureus RN4220 harboring gpsA mutant assessed as inhibition of [3H]thymidine incorporation into DNA at 50 uM incubated for 15 mins before [3H]thymidine addition measured after 30 mins by scintillation counting; assay type: functional, organism-based; in short: as §1
# [8] = test system: Staphylococcus aureus subsp. aureus RN4220; assay: Inhibition of PlsY in Staphylococcus aureus RN4220 harboring gpsA mutant assessed as Fab4-mediated fatty acid chain elongation measured as 17C fatty acid level at 25 uM after 2.5 hrs by mass spectrophotometry; parameters: scale not given: the % may be the effect or the level left
# In short: (§2)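 RN4220 grown in Luria-Bertani broth at 37°C with 225 rpm shaking to OD600 0.5. 50 mL cultures treated for 2.5 h alongside a DMSO control. Lipids extracted by Bligh–Dyer and fatty acids analyzed by gas chromatography. Weight percent, mean of duplicates; not detected means <1%.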
# [9] = test system: Staphylococcus aureus subsp. aureus RN4220; assay: Inhibition of PlsY in Staphylococcus aureus RN4220 harboring gpsA mutant assessed as Fab4-mediated fatty acid chain elongation measured as 18C fatty acid level at 25 uM after 2.5 hrs by mass spectrophotometry; parameters: scale not given: the % may be the effect or the level left; in short: as §2
# [10] = test system: Staphylococcus aureus subsp. aureus RN4220; assay: Inhibition of PlsY in Staphylococcus aureus RN4220 harboring gpsA mutant assessed as Fab4-mediated fatty acid chain elongation measured as 19C fatty acid level at 25 uM after 2.5 hrs by mass spectrophotometry; parameters: scale not given: the % may be the effect or the level left; in short: as §2
# [11] = test system: Staphylococcus aureus subsp. aureus RN4220; assay: Inhibition of PlsY in Staphylococcus aureus RN4220 harboring gpsA mutant assessed as Fab4-mediated fatty acid chain elongation measured as 20C fatty acid level at 25 uM after 2.5 hrs by mass spectrophotometry; parameters: scale not given: the % may be the effect or the level left; in short: as §2
# [12] = test system: Staphylococcus aureus subsp. aureus RN4220; assay: Inhibition of PlsY in Staphylococcus aureus RN4220 harboring gpsA mutant assessed as Fab4-mediated fatty acid chain elongation measured as 15C fatty acid level at 50 uM after 2.5 hrs by mass spectrophotometry; parameters: scale not given: the % may be the effect or the level left; in short: as §2
# [13] = test system: Staphylococcus aureus subsp. aureus RN4220; assay: Inhibition of PlsY in Staphylococcus aureus RN4220 harboring gpsA mutant assessed as Fab4-mediated fatty acid chain elongation measured as 16C fatty acid level at 50 uM after 2.5 hrs by mass spectrophotometry; parameters: scale not given: the % may be the effect or the level left; in short: as §2
# [14] = test system: Staphylococcus aureus subsp. aureus RN4220; assay: Inhibition of PlsY in Staphylococcus aureus RN4220 harboring gpsA mutant assessed as Fab4-mediated fatty acid chain elongation measured as 17C fatty acid level at 50 uM after 2.5 hrs by mass spectrophotometry; parameters: scale not given: the % may be the effect or the level left; in short: as §2
# [15] = test system: Staphylococcus aureus subsp. aureus RN4220; assay: Inhibition of PlsY in Staphylococcus aureus RN4220 harboring gpsA mutant assessed as Fab4-mediated fatty acid chain elongation measured as 18C fatty acid level at 50 uM after 2.5 hrs by mass spectrophotometry; parameters: scale not given: the % may be the effect or the level left; in short: as §2
# [16] = test system: Staphylococcus aureus subsp. aureus RN4220; assay: Inhibition of PlsY in Staphylococcus aureus RN4220 harboring gpsA mutant assessed as Fab4-mediated fatty acid chain elongation measured as 19C fatty acid level at 50 uM after 2.5 hrs by mass spectrophotometry; parameters: scale not given: the % may be the effect or the level left; in short: as §2
# [17] = test system: Staphylococcus aureus subsp. aureus RN4220; assay: Inhibition of PlsY in Staphylococcus aureus RN4220 harboring gpsA mutant assessed as Fab4-mediated fatty acid chain elongation measured as 21C fatty acid level at 50 uM after 2.5 hrs by mass spectrophotometry; parameters: scale not given: the % may be the effect or the level left; in short: as §2
# [18] = test system: Staphylococcus aureus subsp. aureus RN4220; assay: Inhibition of PlsY in Staphylococcus aureus RN4220 harboring gpsA mutant assessed as 34C phophotidylglycerol formation at 25 uM after 2.5 hrs by mass spectrophotometry
# In short: (§3)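 RN4220 grown in Luria-Bertani broth at 37°C to OD600 0.5. 50 mL aliquots treated for 2.5 h alongside a DMSO control. Cells PBS-washed, lipids extracted by Bligh–Dyer. Phosphatidylglycerol molecular species distribution determined by mass spectrometry.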
# [19] = test system: Staphylococcus aureus subsp. aureus RN4220; assay: Inhibition of PlsY in Staphylococcus aureus RN4220 harboring gpsA mutant assessed as 35C phophotidylglycerol formation at 50 uM after 2.5 hrs by mass spectrophotometry; in short: as §3
# Bacillus anthracis [20] = assay: Growth inhibition of Bacillus anthracis sterne at 5 uM measured immediately post-compound addition; assay type: functional, organism-based
# Bacillus anthracis [21] = assay: Inhibition of DNA synthesis in Bacillus anthracis sterne assessed as Inhibition of [3H]thymidine incorporation into DNA incubated for 15 mins prior to [3H]thymidine addition measured after 30 mins by scintillation counting; assay type: functional, organism-based
# Bacillus anthracis [22] = assay: Inhibition of RNA synthesis in Bacillus anthracis sterne assessed as Inhibition of [3H]uracil incorporation into RNA incubated for 15 mins prior to [3H]uracil addition measured after 30 mins by scintillation counting; assay type: functional, organism-based
smiles,measurement,setting,value
O=C(CCCCCCCc1ccccc1)NS(=O)(=O)Oc1ccccc1,IC50,[1],25 µM
same,MIC90,Staphylococcus aureus [2],12.5 µg/mL
same,MIC90,Enterococcus faecalis,100 µg/mL
same,MIC90,Bacillus anthracis [3],6.25 µg/mL
same,growth inhibition (GI),Staphylococcus aureus [4],Active
same,inhibition,[5],Active
same,inhibition,Staphylococcus aureus [6],inactive
same,inhibition,Staphylococcus aureus [7],inactive
same,Activity,[8],10%
same,Activity,[9],9%
same,Activity,[10],18%
same,Activity,[11],9%
same,Activity,[12],32%
same,Activity,[13],6%
same,Activity,[14],8%
same,Activity,[15],12%
same,Activity,[16],14%
same,Activity,[17],14%
same,inhibition,[18],Active
same,inhibition,[19],Active
same,growth inhibition (GI),Bacillus anthracis [20],Active
same,inhibition,Bacillus anthracis [21],Active
same,inhibition,Bacillus anthracis [22],Active

# Reference: ChEMBL document CHEMBL2086264
